Data as given in ChEMBL document CHEMBL4689842, “EUbOPEN Chemogenomics Library wave 1” (2021).

How the values were obtained:
U2OS [1] = assay: Multiplex assay against U2OS; assay type: toxicity, cell-based; settings: human
In short: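 Four dyes were applied at seeding to live cells: Hoechst33342, BioTracker Green Microtubule Cytoskeleton Dye, MitoTracker Red and Annexin V Alexa Fluor 680. Imaging after compound addition used a CQ1 microscope at 37°C and 5% CO2. CellPathfinder machine-learning gating then sorted cells into Hoechst high-intensity objects or normal cells, normal cells into healthy, pyknosed or fragmented nuclei, and pyknosed cells into mitotic or apoptotic, with tubulin, mitochondrial-mass and membrane-permeability phenotypes given as per cents of healthy-nucleus cells.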

U2OS [2] = assay: Incucyte cell viability with U2OS; assay type: toxicity, cell-based; settings: human, 10 µM, compound concentration 10 uM; also: filed as whole numbers so only -1 and 0 and 1 occur
[3] = 12 h, 1 µM, compound concentration 1 uM, replicate 1
[4] = 12 h, 1 µM, compound concentration 1 uM, replicate 2
[5] = 12 h, 10 µM, compound concentration 10 uM, replicate 1
[6] = 12 h, 10 µM, compound concentration 10 uM, replicate 2
[7] = 24 h, 1 µM, compound concentration 1 uM, replicate 1
[8] = 24 h, 1 µM, compound concentration 1 uM, replicate 2
[9] = 24 h, 10 µM, compound concentration 10 uM, replicate 1
[10] = 24 h, 10 µM, compound concentration 10 uM, replicate 2

With CCOc1ccn(-c2ccc(F)cc2)c(=O)c1C(=O)Nc1ccc(Oc2ccnc(N)c2Cl)c(F)c1 [BMS-777607] the “Population Apoptotic (%)” value (U2OS [1]; [3]) was 41%, the “Population Healthy Nuclei (%)” value (U2OS [1]; [3]) was 88% and the “Population Hoechst High Intensity Objects (%)” value (U2OS [1]; [3]) was 4%. The “Population Membrane Permeable-Phenotype (%)” value (U2OS [1]; [3]) was 35%, the “Population Mitochondria Different-Phenotype (%)” value (U2OS [1]; [3]) was 11% and the “Population Mitotic Cells (%)” value (U2OS [1]; [3]) was 58%. The “Population Normal (%)” value (U2OS [1]; [3]) was 95%, the “Population Pyknosed Nuclei (%)” value (U2OS [1]; [3]) was 6% and the “Total Cell Count” value (U2OS [1]; [3]) was 190. The “Population Apoptotic (%)” value (U2OS [1]; [4]) was 28%, the “Population Fragmented Nuclei (%)” value (U2OS [1]; [4]) was 4% and the “Population Healthy Nuclei (%)” value (U2OS [1]; [4]) was 86%. The “Population Hoechst High Intensity Objects (%)” value (U2OS [1]; [4]) was 13%, the “Population Membrane Permeable-Phenotype (%)” value (U2OS [1]; [4]) was 40% and the “Population Mitochondria Different-Phenotype (%)” value (U2OS [1]; [4]) was 31%. For the same molecule, the “Population Mitotic Cells (%)” value (U2OS [1]; [4]) was 71%, the “Population Normal (%)” value (U2OS [1]; [4]) was 86% and the “Population Pyknosed Nuclei (%)” value (U2OS [1]; [4]) was 8%. For the same molecule, the “Population Tubulin-Different-Phenotype (%)” value (U2OS [1]; [4]) was 18%, the “Total Cell Count” value (U2OS [1]; [4]) was 94 and the “Population Apoptotic (%)” value (U2OS [1]; [5]) was 66%. The “Population Fragmented Nuclei (%)” value (U2OS [1]; [5]) was 2%, the “Population Healthy Nuclei (%)” value (U2OS [1]; [5]) was 91% and the “Population Hoechst High Intensity Objects (%)” value (U2OS [1]; [5]) was 1%. The “Population Membrane Permeable-Phenotype (%)” value (U2OS [1]; [5]) was 5%, the “Population Mitochondria Different-Phenotype (%)” value (U2OS [1]; [5]) was 33% and the “Population Mitotic Cells (%)” value (U2OS [1]; [5]) was 33%. For the same molecule, the “Population Normal (%)” value (U2OS [1]; [5]) was 98%, the “Population Pyknosed Nuclei (%)” value (U2OS [1]; [5]) was 6% and the “Population Tubulin-Different-Phenotype (%)” value (U2OS [1]; [5]) was 29%. For the same molecule, the “Total Cell Count” value (U2OS [1]; [5]) was 193, the “Population Apoptotic (%)” value (U2OS [1]; [6]) was 0% and the “Population Fragmented Nuclei (%)” value (U2OS [1]; [6]) was 6%. For the same molecule, the “Population Healthy Nuclei (%)” value (U2OS [1]; [6]) was 89%, the “Population Hoechst High Intensity Objects (%)” value (U2OS [1]; [6]) was 16% and the “Population Mitochondria Different-Phenotype (%)” value (U2OS [1]; [6]) was 30%. The “Population Mitotic Cells (%)” value (U2OS [1]; [6]) was 100%, the “Population Normal (%)” value (U2OS [1]; [6]) was 83% and the “Population Pyknosed Nuclei (%)” value (U2OS [1]; [6]) was 4%. For the same molecule, the “Population Tubulin-Different-Phenotype (%)” value (U2OS [1]; [6]) was 37%, the “Total Cell Count” value (U2OS [1]; [6]) was 118 and the “Population Apoptotic (%)” value (U2OS [1]; [7]) was 57%. For the same molecule, the “Population Fragmented Nuclei (%)” value (U2OS [1]; [7]) was 7%, the “Population Healthy Nuclei (%)” value (U2OS [1]; [7]) was 85% and the “Population Hoechst High Intensity Objects (%)” value (U2OS [1]; [7]) was 3%. For the same molecule, the “Population Membrane Permeable-Phenotype (%)” value (U2OS [1]; [7]) was 37%, the “Population Mitochondria Different-Phenotype (%)” value (U2OS [1]; [7]) was 23% and the “Population Mitotic Cells (%)” value (U2OS [1]; [7]) was 42%. For the same molecule, the “Population Normal (%)” value (U2OS [1]; [7]) was 96%, the “Population Pyknosed Nuclei (%)” value (U2OS [1]; [7]) was 7% and the “Population Tubulin-Different-Phenotype (%)” value (U2OS [1]; [7]) was 16%. For the same molecule, the “Total Cell Count” value (U2OS [1]; [7]) was 196, the “Population Apoptotic (%)” value (U2OS [1]; [8]) was 36% and the “Population Fragmented Nuclei (%)” value (U2OS [1]; [8]) was 6%. For the same molecule, the “Population Healthy Nuclei (%)” value (U2OS [1]; [8]) was 81%, the “Population Hoechst High Intensity Objects (%)” value (U2OS [1]; [8]) was 10% and the “Population Membrane Permeable-Phenotype (%)” value (U2OS [1]; [8]) was 28%. The “Population Mitochondria Different-Phenotype (%)” value (U2OS [1]; [8]) was 35%, the “Population Mitotic Cells (%)” value (U2OS [1]; [8]) was 63% and the “Population Normal (%)” value (U2OS [1]; [8]) was 89%. The “Population Pyknosed Nuclei (%)” value (U2OS [1]; [8]) was 12%, the “Population Tubulin-Different-Phenotype (%)” value (U2OS [1]; [8]) was 20% and the “Total Cell Count” value (U2OS [1]; [8]) was 101. The “Population Apoptotic (%)” value (U2OS [1]; [9]) was 26%, the “Population Fragmented Nuclei (%)” value (U2OS [1]; [9]) was 3% and the “Population Healthy Nuclei (%)” value (U2OS [1]; [9]) was 91%. The “Population Hoechst High Intensity Objects (%)” value (U2OS [1]; [9]) was 1%, the “Population Membrane Permeable-Phenotype (%)” value (U2OS [1]; [9]) was 5% and the “Population Mitochondria Different-Phenotype (%)” value (U2OS [1]; [9]) was 27%. For the same molecule, the “Population Mitotic Cells (%)” value (U2OS [1]; [9]) was 73%, the “Population Normal (%)” value (U2OS [1]; [9]) was 98% and the “Population Pyknosed Nuclei (%)” value (U2OS [1]; [9]) was 5%. For the same molecule, the “Population Tubulin-Different-Phenotype (%)” value (U2OS [1]; [9]) was 30%, the “Total Cell Count” value (U2OS [1]; [9]) was 263 and the “Population Apoptotic (%)” value (U2OS [1]; [10]) was 12%. The “Population Fragmented Nuclei (%)” value (U2OS [1]; [10]) was 2%, the “Population Healthy Nuclei (%)” value (U2OS [1]; [10]) was 90% and the “Population Hoechst High Intensity Objects (%)” value (U2OS [1]; [10]) was 8%. The “Population Membrane Permeable-Phenotype (%)” value (U2OS [1]; [10]) was 8%, the “Population Mitochondria Different-Phenotype (%)” value (U2OS [1]; [10]) was 34% and the “Population Mitotic Cells (%)” value (U2OS [1]; [10]) was 87%. The “Population Normal (%)” value (U2OS [1]; [10]) was 91%, the “Population Pyknosed Nuclei (%)” value (U2OS [1]; [10]) was 6% and the “Population Tubulin-Different-Phenotype (%)” value (U2OS [1]; [10]) was 36%. The “Total Cell Count” value (U2OS [1]; [10]) was 133, the “Growth Rate” value (U2OS [2]; 0 h, replicate number 1, timepoint 0 hours) was 1 and the “Growth Rate” value (U2OS [2]; 0 h, replicate number 2, timepoint 0 hours) was 0. The “Growth Rate” value (U2OS [2]; 6 h, replicate number 1, timepoint 6 hours) was 0, the “Growth Rate” value (U2OS [2]; 12 h, replicate number 1, timepoint 12 hours) was 0 and the “Growth Rate” value (U2OS [2]; 18 h, replicate number 1, timepoint 18 hours) was 0. For the same molecule, the “Growth Rate” value (U2OS [2]; 24 h, replicate number 1, timepoint 24 hours) was 0.
